ChEMBL document CHEMBL1130429 (J Med Chem, 1997)

Target: Dopamine receptor D2 and D3 (Rattus norvegicus, UniProt P19020+P61169)
Experiment: In vitro binding affinity for D2/D3 receptors in rat striatal homogenates by [125I]NCQ298 displacement.

First: O[C@H]1Cc2ccccc2C[C@@H]1N1C2CCC1CC(c1ccccc1)C2 (stereo partly specified)
Second: O[C@H]1CCN(Cc2cccc(I)c2)C[C@@H]1N1C2CCC1CC(c1ccccc1)C2 (stereo partly specified)
The Ki of the first is 1.7-fold higher: 3385 nM for the first, 1967 nM for the second.

Compared with `OC(CN1C2CCC1CC(c1ccccc1)C2)c1cccc(Br)c1` (stereo unspecified), `OC(CN1C2CCC1CC(c1ccccc1)C2)c1ccc(Br)cc1` (stereo unspecified) is 1.9-fold higher in Ki: 2658 nM for the first, 5092 nM for the second.

Compared with `O[C@H]1CCN(Cc2ccc(F)cc2)C[C@@H]1N1C2CCC1CC(c1ccccc1)C2` (stereo partly specified), `O=C(CCCN1C2CCC1CC(c1ccccc1)C2)c1ccc(F)cc1` (stereo unspecified) is 540-fold lower in Ki: 8795 nM for the first, 16.3 nM for the second.

Compared with `OC(Cc1ccc(Br)cc1)CN1C2CCC1CC(c1ccccc1)C2` (stereo unspecified), `CN1CC2(CCN(CCCC(=O)c3ccc(F)cc3)CC2)c2ccccc21` is 26-fold lower in Ki: 1490 nM for the first, 56.5 nM for the second.

In the case of `O[C@@H](CN1CCC2(CCc3ccccc32)CC1)c1cccc(Br)c1`, the Ki is reported as greater than 1000 nM.
In the case of `CN1CC2(CCN(C[C@H](O)c3cccc(Br)c3)CC2)c2ccccc21`, the Ki is reported as greater than 1000 nM.
With `CN1CC2(CCN([C@@H]3CN(Cc4ccc(F)cc4)CC[C@H]3O)CC2)c2ccccc21` the Ki was greater than 1000 nM.
In the case of `CN1CC2(CCN([C@@H]3CCCC[C@H]3O)CC2)c2ccccc21`, the Ki is reported as greater than 1000 nM.
`O[C@@H]1CCN(Cc2cccc(I)c2)C[C@H]1N1CCC2(CCc3ccccc32)CC1` was tested, and the Ki was greater than 1000 nM.
`O[C@@H]1CCCC[C@H]1N1CCC2(CCc3ccccc32)CC1` gave a Ki greater than 1000 nM.
`CN1CC2(CCN(C[C@H](O)Cc3ccc(Br)cc3)CC2)c2ccccc21` showed a Ki greater than 1000 nM.
`O[C@H]1CCCC[C@@H]1N1C2CCC1CC(c1ccccc1)C2` (stereo partly specified) was tested, and the Ki was greater than 38000 nM.
With `CN1CC2(CCN([C@@H]3Cc4ccccc4C[C@H]3O)CC2)c2ccccc21` the Ki was greater than 1000 nM.
In the case of `O[C@H](Cc1ccc(Br)cc1)CN1CCC2(CCc3ccccc32)CC1`, the Ki is reported as greater than 1000 nM.
With `CN1CC2(CCN([C@@H]3CN(Cc4cccc(I)c4)CC[C@H]3O)CC2)c2ccccc21` the Ki was greater than 1000 nM.
`O[C@@H]1CCN(Cc2ccc(F)cc2)C[C@H]1N1CCC2(CCc3ccccc32)CC1` gave a Ki greater than 1000 nM.
For `O[C@@H]1Cc2ccccc2C[C@H]1N1CCC2(CCc3ccccc32)CC1`, the Ki was greater than 1000 nM.

Target: T1, Sodium-dependent dopamine transporter (Rattus norvegicus, UniProt P23977)
Experiment: Binding affinity for dopamine transporter was determined in rat striatal membrane.
Assay type: cell membranes

T1 sequence (P23977 whole entry): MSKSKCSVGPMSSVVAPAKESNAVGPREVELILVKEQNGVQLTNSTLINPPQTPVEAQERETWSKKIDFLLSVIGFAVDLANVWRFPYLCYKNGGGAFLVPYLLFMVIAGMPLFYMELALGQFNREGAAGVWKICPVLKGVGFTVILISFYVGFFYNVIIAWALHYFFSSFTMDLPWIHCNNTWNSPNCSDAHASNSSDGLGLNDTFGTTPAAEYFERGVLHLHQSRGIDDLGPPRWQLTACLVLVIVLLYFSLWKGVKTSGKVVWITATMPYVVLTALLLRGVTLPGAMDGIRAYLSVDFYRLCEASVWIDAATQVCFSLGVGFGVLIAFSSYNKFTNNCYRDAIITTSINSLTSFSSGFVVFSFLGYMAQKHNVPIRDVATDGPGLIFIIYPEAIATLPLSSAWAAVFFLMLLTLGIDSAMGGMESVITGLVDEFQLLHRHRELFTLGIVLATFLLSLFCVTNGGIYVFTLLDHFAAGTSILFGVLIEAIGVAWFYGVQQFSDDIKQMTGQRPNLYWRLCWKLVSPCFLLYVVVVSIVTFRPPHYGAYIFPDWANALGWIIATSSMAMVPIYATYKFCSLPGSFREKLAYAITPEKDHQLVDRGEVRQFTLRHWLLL

Going from `O[C@H]1CCN(Cc2cccc(I)c2)C[C@@H]1N1C2CCC1CC(c1ccccc1)C2` (stereo partly specified) to `O[C@H]1CCN(Cc2ccc(F)cc2)C[C@@H]1N1C2CCC1CC(c1ccccc1)C2` (stereo partly specified), the Ki rises from 1070 nM to 4180 nM (3.9-fold).

Going from `OC(CN1C2CCC1CC(c1ccccc1)C2)c1ccc(Cl)c(Cl)c1` (stereo unspecified) to `OC(CN1C2CCC1CC(c1ccccc1)C2)c1c(Cl)cccc1Cl` (stereo unspecified), the Ki rises from 23.6 nM to 42 nM (1.8-fold). The first binds more tightly here.

Compared with `OC(CN1C2CCC1CC(c1ccccc1)C2)c1cccc(Br)c1` (stereo unspecified), `OC(CN1C2CCC1CC(c1ccccc1)C2)c1ccc(Br)cc1` (stereo unspecified) is 3.1-fold higher in Ki: 23.6 nM for the first, 73.8 nM for the second.

Going from `OC(CN1C2CCC1CC(c1ccccc1)C2)c1ccccc1Br` (stereo unspecified) to `O=C(CN1C2CCC1CC(c1ccccc1)C2)c1ccc(F)cc1` (stereo unspecified), the Ki rises from 67.2 nM to 222 nM (3.3-fold).

Work on `O=C(CCCN1C2CCC1CC(c1ccccc1)C2)c1ccc(F)cc1` (stereo unspecified) yielded a Ki of 129 nM.

Target: T2, Sodium-dependent serotonin transporter (Rattus norvegicus, UniProt P31652)
Experiment: Binding affinity for serotonin transporter was determined in rat cortical membrane
Assay type: cell membranes

T2 sequence (P31652 whole entry): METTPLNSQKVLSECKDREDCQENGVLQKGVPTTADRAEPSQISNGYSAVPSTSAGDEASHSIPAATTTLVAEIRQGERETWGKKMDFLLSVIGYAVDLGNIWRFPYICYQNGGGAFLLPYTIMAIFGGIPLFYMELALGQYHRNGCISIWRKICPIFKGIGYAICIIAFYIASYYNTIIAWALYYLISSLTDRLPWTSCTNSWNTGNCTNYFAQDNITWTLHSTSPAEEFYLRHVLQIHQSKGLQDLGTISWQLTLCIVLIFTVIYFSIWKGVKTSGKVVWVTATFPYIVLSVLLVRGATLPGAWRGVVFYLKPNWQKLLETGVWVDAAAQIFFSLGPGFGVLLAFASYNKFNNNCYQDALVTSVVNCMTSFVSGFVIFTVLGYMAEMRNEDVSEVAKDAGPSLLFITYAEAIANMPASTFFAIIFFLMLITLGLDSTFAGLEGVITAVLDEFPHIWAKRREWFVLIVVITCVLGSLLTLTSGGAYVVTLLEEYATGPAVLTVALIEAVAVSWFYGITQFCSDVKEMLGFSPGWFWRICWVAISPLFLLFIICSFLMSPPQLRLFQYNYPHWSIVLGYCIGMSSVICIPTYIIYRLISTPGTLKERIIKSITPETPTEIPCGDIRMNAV

Going from `O[C@H]1Cc2ccccc2C[C@@H]1N1C2CCC1CC(c1ccccc1)C2` (stereo partly specified) to `O[C@H]1CCCC[C@@H]1N1C2CCC1CC(c1ccccc1)C2` (stereo partly specified), the Ki rises from 1680 nM to 3420 nM (2-fold). The first binds more tightly here.

`OC(Cc1ccc(Br)cc1)CN1C2CCC1CC(c1ccccc1)C2` (stereo unspecified) showed a Ki of 234 nM.

Target: T2, Sodium-dependent serotonin transporter
Experiment: Binding affinity for serotonin transporter was determined in rat cortical membrane.
Assay type: cell membranes

Compared with `O[C@H]1CCN(Cc2cccc(I)c2)C[C@@H]1N1C2CCC1CC(c1ccccc1)C2` (stereo partly specified), `O[C@H]1CCN(Cc2ccc(F)cc2)C[C@@H]1N1C2CCC1CC(c1ccccc1)C2` (stereo partly specified) is 2.1-fold higher in Ki: 4430 nM for the first, 9200 nM for the second.

`OC(CN1C2CCC1CC(c1ccccc1)C2)c1cccc(Br)c1` (stereo unspecified) and `OC(CN1C2CCC1CC(c1ccccc1)C2)c1ccc(Br)cc1` (stereo unspecified) are within 1.5-fold of each other in Ki: 27 nM for the first, 30.1 nM for the second.

Work on `O=C(CCCN1C2CCC1CC(c1ccccc1)C2)c1ccc(F)cc1` (stereo unspecified) yielded a Ki of 88.6 nM.

Target: T1, Sodium-dependent dopamine transporter
Experiment: Binding affinity for dopamine transporter was determined in rat striatal membrane
Assay type: cell membranes, Striatum

Going from `O[C@H]1Cc2ccccc2C[C@@H]1N1C2CCC1CC(c1ccccc1)C2` (stereo partly specified) to `O[C@H]1CCCC[C@@H]1N1C2CCC1CC(c1ccccc1)C2` (stereo partly specified), the Ki rises from 1070 nM to 2810 nM (2.6-fold). The first binds more tightly here.

Going from `OC(CN1C2CCC1CC(c1ccccc1)C2)c1ccccc1` (stereo unspecified) to `OC(Cc1ccc(Br)cc1)CN1C2CCC1CC(c1ccccc1)C2` (stereo unspecified), the Ki rises from 41.5 nM to 306 nM (7.4-fold). The first binds more tightly here.

`OC(CCCN1C2CCC1CC(c1ccccc1)C2)c1ccc(F)cc1` (stereo unspecified) was tested, and the Ki was 464 nM.

Target: Sigma 2 receptor
Experiment: Sigma 2 binding assay was done rat liver membrane, by labeling the binding site with [3H]DTG (DuPont-NEN) in the presence of […]-pentazocine (100 nM)

Going from `CN1CC2(CCN(C[C@H](O)c3cccc(Br)c3)CC2)c2ccccc21` to `CN1CC2(CCN(C[C@H](O)Cc3ccc(Br)cc3)CC2)c2ccccc21`, the Ki falls from 99.2 nM to 22.9 nM (4.3-fold).

Compared with `O[C@@H]1CCN(Cc2cccc(I)c2)C[C@H]1N1CCC2(CCc3ccccc32)CC1`, `CN1CC2(CCN([C@@H]3CN(Cc4cccc(I)c4)CC[C@H]3O)CC2)c2ccccc21` is 1.6-fold lower in Ki: 224 nM for the first, 139 nM for the second.

First: O[C@@H]1CCCC[C@H]1N1CCC2(CCc3ccccc32)CC1
Second: O[C@@H]1CCN(Cc2ccc(F)cc2)C[C@H]1N1CCC2(CCc3ccccc32)CC1
The Ki of the first is 2.2-fold lower: 30 nM for the first, 67 nM for the second.

Going from `O[C@H](Cc1ccc(Br)cc1)CN1CCC2(CCc3ccccc32)CC1` to `O=C(CCCN1CCC2(CCc3ccccc32)CC1)c1ccc(F)cc1`, the Ki falls from 8.8 nM to 3.3 nM (2.7-fold).

Target: Sigma 2 receptor
Experiment: Sigma 2 binding assay was done rat liver membrane, by labeling the binding site with [3H]-DTG (DuPont-NEN) in the presence of […]-pentazocine (100 nM)
How it was run: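 P2 membranes from male Sprague-Dawley rat liver (35 µg protein) with 3 nM [3H]DTG plus 100 nM unlabelled (+)-pentazocine to mask σ1, 50 mM Tris-HCl pH 8.0, 120 min, 25 °C; GF/B filtration; nonspecific with 5 µM DTG. IC50 in triplicate from 5-10 concentrations, Ki via Cheng-Prusoff (Kd 17.9 nM), mean ± SEM.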

`O[C@@H](CN1CCC2(CCc3ccccc32)CC1)c1cccc(Br)c1` and `OC(CN1C2CCC1CC(c1ccccc1)C2)c1cccc(Br)c1` (stereo unspecified) are within 1.5-fold of each other in Ki: 12.7 nM for the first, 9.87 nM for the second.

Going from `OC(CN1C2CCC1CC(c1ccccc1)C2)c1ccccc1` (stereo unspecified) to `OC(CN1C2CCC1CC(c1ccccc1)C2)c1ccccc1Br` (stereo unspecified), the Ki falls from 32.7 nM to 7.71 nM (4.2-fold). The second binds more tightly here.

`O[C@H]1CCN(Cc2cccc(I)c2)C[C@@H]1N1C2CCC1CC(c1ccccc1)C2` (stereo partly specified) and `O[C@H]1CCN(Cc2ccc(F)cc2)C[C@@H]1N1C2CCC1CC(c1ccccc1)C2` (stereo partly specified) are within 1.5-fold of each other in Ki: 275 nM for the first, 260 nM for the second.

`OC(CN1C2CCC1CC(c1ccccc1)C2)c1ccc(Cl)c(Cl)c1` (stereo unspecified) and `OC(CN1C2CCC1CC(c1ccccc1)C2)c1c(Cl)cccc1Cl` (stereo unspecified) are within 1.5-fold of each other in Ki: 18.8 nM for the first, 15.9 nM for the second.

Compared with `CN1CC2(CCN([C@@H]3CCCC[C@H]3O)CC2)c2ccccc21`, `CN1CC2(CCN(CCCC(=O)c3ccc(F)cc3)CC2)c2ccccc21` is 5.9-fold lower in Ki: 357 nM for the first, 60.8 nM for the second.

Going from `O[C@H]1CCCC[C@@H]1N1C2CCC1CC(c1ccccc1)C2` (stereo partly specified) to `OC(CN1C2CCC1CC(c1ccccc1)C2)c1ccc(Br)cc1` (stereo unspecified), the Ki falls from 118 nM to 11.3 nM (10-fold). The second binds more tightly here.

First: O=C(CN1C2CCC1CC(c1ccccc1)C2)c1ccc(F)cc1 (stereo unspecified)
Second: O=C(CCCN1C2CCC1CC(c1ccccc1)C2)c1ccc(F)cc1 (stereo unspecified)
The Ki of the first is 4.8-fold higher: 73.3 nM for the first, 15.4 nM for the second. The second binds more tightly here.

`OC(Cc1ccc(Br)cc1)CN1C2CCC1CC(c1ccccc1)C2` (stereo unspecified) showed a Ki of 4.95 nM.
